Results on two compounds are retold here after ChEMBL document CHEMBL4257472, “Antitumor effect of sikokianin C, a selective cystathionine β-synthase inhibitor, against human colon cancer in vitro and in vivo” (Medchemcomm, 2018).

Broadly, the IC50 is the point on the concentration scale where inhibition reaches its midpoint.

Activity calls are given as the source filed them. The rule behind the calls is not given here.

Data set [1] has as its target T1, Cystathionine beta-synthase (Homo sapiens, UniProt P35520).
T1 sequence (P35520 whole entry): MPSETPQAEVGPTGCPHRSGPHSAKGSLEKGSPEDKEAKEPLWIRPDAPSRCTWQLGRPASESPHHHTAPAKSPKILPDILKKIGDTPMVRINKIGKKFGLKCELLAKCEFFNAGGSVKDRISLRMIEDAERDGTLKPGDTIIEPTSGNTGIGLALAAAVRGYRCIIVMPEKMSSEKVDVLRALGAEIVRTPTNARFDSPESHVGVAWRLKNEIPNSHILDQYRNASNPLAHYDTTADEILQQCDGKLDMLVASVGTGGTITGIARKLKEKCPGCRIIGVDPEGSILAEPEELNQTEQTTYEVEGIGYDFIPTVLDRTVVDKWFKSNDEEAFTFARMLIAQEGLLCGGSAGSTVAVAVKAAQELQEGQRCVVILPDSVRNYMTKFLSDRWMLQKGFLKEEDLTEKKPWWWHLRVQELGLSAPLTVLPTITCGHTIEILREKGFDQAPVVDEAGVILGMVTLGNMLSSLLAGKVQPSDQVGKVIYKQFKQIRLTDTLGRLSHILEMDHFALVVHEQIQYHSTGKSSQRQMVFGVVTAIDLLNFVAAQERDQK
The data set is described as follows: Inhibition of full-length GST-fused human CBS assessed as reduction in H2S production using 2 mM […] as substrate preincubated for 3 mins followed by substrate addition. In a few lines: (§1)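 Lead sulfide H2S assay on purified human CBS (5 μg, wild-type or alanine mutant) in 200 μL of 50 mM HEPES pH 7.4 with 5% DMSO and 0.4 mM lead nitrate. Enzyme and 2 mM homocysteine preincubated 3 min at 37 °C, then 2 mM cysteine added. Lead sulfide read at 390 nm (ε 5500 M−1 cm−1). Activity is relative to a DMSO control, mean ± SD (n = 3). The detergent test included 0.01% Triton X-100.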

The target of data set [2] is T2, Cystathionine beta-synthase (Homo sapiens) (UniProt P35520).
T2 sequence (whole entry): T1 sequence (P35520 whole entry)
Description: Non-competitive inhibition of full-length GST-fused human CBS using […] as substrate by Lineweaver-burk plot analysis.

For data set [3], the system named is HT-29. Description: Antiproliferative activity against human HT-29 cells after 24 hrs by CCK8 assay. The data set is classed as functional, cell-based. Particulars: HT-29, 24 h. In a few lines: (§2)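 HT29 cells grown in DMEM with 10% FBS and 1% penicillin–streptomycin, 37 °C, 5% CO2. Seeded at 1 × 10^4 cells/well, cultured 24 h, then exposed to varying compound concentrations for 24 h. CCK-8 added for 2 h at 37 °C and OD450 read. Viability expressed as % of untreated medium control. IC50 fitted from means ± SD (n = 4). Knockdown cells were transfected with CBS siRNA for 48 h beforehand.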

The test system of data set [4] is HT-29. The data set is described as follows: Antiproliferative activity against human HT-29 cells harboring CBS SiRNA after 24 hrs by CCK8 assay. The class given is functional, cell-based. Particulars: HT-29, 24 h. An outline of the steps: as §2
For orientation: Formazan colour is commonly taken as a measure of viable cells.

Data set [5] deals with Mus musculus. Description: Toxicity in BALB/c nude mouse xenografted with human HT-29 cells assessed as effect on body weight at 10 mg/kg, sc administered once daily for 6 days followed by 1 day interval and subsequent dosing for 6 days. The class given is organism-based. Particulars: in vivo. In a few lines:
(§3)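 Male BALB/c nude mice, five weeks old, given s.c. HT29 cells (100 μL of 1 × 10^7 cells/mL) in the right armpit. Randomized when tumours reached about 100 mm3. Daily s.c. dosing at 3 or 10 mg/kg/d, vehicle 1% DMSO with 0.5% carboxymethylcellulose in PBS, 6 d on and 1 d off, 12 treatments in total, n = 6. Tumour volume by calipers (0.5 × L × W²) and body weight monitored. Tumours excised and weighed on day 28.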
For orientation: A xenograft is tissue or cells of one species grown in another, often human tumour cells in immunodeficient mice.

Data set [6] has as its system HT-29. Description: Antitumor activity against human HT-29 cells xenografted in BALB/c nude mouse assessed as tumor growth inhibition at 10 mg/kg, sc administered once daily for 6 days followed by 1 day interval and subsequent dosing for 6 days. The class given is functional, organism-based. An outline of the steps: as §3
Data set [7] concerns HT-29. The data set is described as follows: Antitumor activity against human HT-29 cells xenografted in BALB/c nude mouse assessed as reduction in tumor weight at 10 mg/kg, sc administered once daily for 6 days followed by 1 day interval and subsequent dosing for 6 days relative to control. The class given is functional. More on the design: scale not given: the % may be the effect or the level left. An outline of the steps: as §3

Data set [8] has as its target T2, Cystathionine beta-synthase (Homo sapiens). Description: Competitive inhibition of full-length GST-fused human CBS up to 10 uM using […] as substrate by Lineweaver-burk plot analysis.
The target of data set [9] is T1, Cystathionine beta-synthase. The data set is described as follows: Inhibition of full-length GST-fused human CBS assessed as reduction in H2S production using 20 mM […] as substrate preincubated for 3 mins followed by substrate addition. An outline of the steps:
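Same lead sulfide H2S assay on purified human wild-type CBS (5 μg, 50 mM HEPES pH 7.4, 5% DMSO, 0.4 mM lead nitrate, 37 °C), with cysteine raised to 20 mM and homocysteine kept at 2 mM. Lead sulfide read at 390 nm.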

Data set [10] has the same target. Description: Inhibition of full-length GST-fused human CBS assessed as reduction in H2S production using […] as substrate preincubated for 3 mins followed by substrate addition measured in presence of Triton X-100. An outline of the steps: as §1
Data set [11] addresses Cystathionine beta-synthase (Homo sapiens, UniProt P35520, T193A). Description: Inhibition of human CBS T193A mutant assessed as reduction in H2S production using […] as substrate preincubated for 3 mins followed by substrate addition. An outline of the steps:
as §1

Data set [12] addresses Cystathionine beta-synthase (Homo sapiens, UniProt P35520, N194A). Description: Inhibition of human CBS N194A mutant assessed as reduction in H2S production using 2 mM […] as substrate preincubated for 3 mins followed by substrate addition. In a few lines:
as §1

For data set [13], the target named is Cystathionine beta-synthase (Homo sapiens, UniProt P35520, H203A). Description: Inhibition of human CBS H203A mutant assessed as reduction in H2S production using […] preincubated for 3 mins followed by substrate addition. In a few lines:
as §1

Data set [14] concerns the target Cystathionine beta-synthase (Homo sapiens, UniProt P35520, Y223A). Description: Inhibition of human CBS Y223A mutant assessed as reduction in H2S production using 2 mM […] as substrate preincubated for 3 mins followed by substrate addition. In a few lines: as §1
Data set [15] has as its target Cystathionine beta-synthase (Homo sapiens, UniProt P35520, Y308A). The data set is described as follows: Inhibition of human CBS Y308A mutant assessed as reduction in H2S production using 2 mM […] as substrate preincubated for 3 mins followed by substrate addition. In a few lines:
as §1

For data set [16], the species on record is Homo sapiens. Description: Selectivity ratio of IC50 for human CBS H203A mutant to IC50 for full-length GST-fused human CBS.
For data set [17], the species on record is Homo sapiens. The data set is described as follows: Selectivity ratio of IC50 for human CBS Y308A mutant to IC50 for full-length GST-fused human CBS.
The nature of data set [18]: Selectivity ratio of IC50 for human HT-29 cells harboring CBS SiRNA to IC50 for human HT-29 cells. The class given is functional.
The subject of data set [19] is HT-29. The data set is described as follows: Induction of apoptosis in human HT-29 cells at 0.5 uM after 24 hrs by Annexin V-FITC/propidium iodide staining based flow cytometry relative to control. The data set is classed as functional. An outline of the steps:
(§4)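 HT29 cells seeded at 5 × 10^5 per well and treated 24 h with 0.5, 1 or 2 μM compound. Cells trypsinized, washed in cold PBS, stained with FITC–Annexin V and PI for 15 min in the dark at room temperature. 10 000 cells analysed by flow cytometry. Annexin V-positive percentage reported as mean ± SD of three independent experiments.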
On the technique in general: In flow cytometry, cells or beads pass a laser one at a time.

Data set [20] deals with HT-29. The data set is described as follows: Induction of apoptosis in human HT-29 cells at 1 uM after 24 hrs by Annexin V-FITC/propidium iodide staining based flow cytometry relative to control. The class given is functional. In a few lines: as §4
Data set [21] deals with HT-29. The data set is described as follows: Induction of apoptosis in human HT-29 cells at 2 uM after 24 hrs by Annexin V-FITC/propidium iodide staining based flow cytometry relative to control. The class given is functional. An outline of the steps: as §4
In data set [22] the test system is HT-29. The data set is described as follows: Induction of apoptosis in human HT-29 cells after 24 hrs by Annexin V-FITC/propidium iodide staining based flow cytometry. The class given is functional, cell-based. An outline of the steps:
as §4

The subject of data set [23] is Mus musculus. The data set is described as follows: Toxicity in BALB/c nude mouse xenografted with human HT-29 cells assessed as effect on body weight at 3 to 10 mg/kg, sc administered once daily for 6 days followed by 1 day interval and subsequent dosing for 6 days. The data set is classed as organism-based. Particulars: in vivo. An outline of the steps:
as §3

Data set [24] deals with HT-29. Description: Antitumor activity against human HT-29 cells xenografted in sc dosed BALB/c nude mouse assessed as tumor growth inhibition administered once daily for 6 days followed by 1 day interval and subsequent dosing for 6 days. The class given is functional, organism-based. In a few lines: as §3

Cystathionine beta-synthase (Homo sapiens, UniProt P35520, N194A), sequence (P35520 whole entry N194A): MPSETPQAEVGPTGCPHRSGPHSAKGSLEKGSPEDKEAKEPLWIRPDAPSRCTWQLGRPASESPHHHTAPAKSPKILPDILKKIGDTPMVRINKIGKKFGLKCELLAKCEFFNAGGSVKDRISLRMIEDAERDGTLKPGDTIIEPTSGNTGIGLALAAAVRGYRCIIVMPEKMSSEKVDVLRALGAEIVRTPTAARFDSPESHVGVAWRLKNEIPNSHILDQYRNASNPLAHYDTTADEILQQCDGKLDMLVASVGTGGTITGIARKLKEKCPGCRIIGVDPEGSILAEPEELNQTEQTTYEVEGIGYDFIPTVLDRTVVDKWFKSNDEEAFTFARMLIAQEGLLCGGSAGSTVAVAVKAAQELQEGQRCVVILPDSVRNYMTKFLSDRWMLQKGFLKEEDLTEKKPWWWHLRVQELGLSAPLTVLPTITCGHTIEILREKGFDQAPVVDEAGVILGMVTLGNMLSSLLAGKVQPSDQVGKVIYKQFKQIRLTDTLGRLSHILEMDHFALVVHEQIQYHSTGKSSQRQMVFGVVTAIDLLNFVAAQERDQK
Cystathionine beta-synthase (Homo sapiens, UniProt P35520, Y223A), sequence (P35520 whole entry Y223A): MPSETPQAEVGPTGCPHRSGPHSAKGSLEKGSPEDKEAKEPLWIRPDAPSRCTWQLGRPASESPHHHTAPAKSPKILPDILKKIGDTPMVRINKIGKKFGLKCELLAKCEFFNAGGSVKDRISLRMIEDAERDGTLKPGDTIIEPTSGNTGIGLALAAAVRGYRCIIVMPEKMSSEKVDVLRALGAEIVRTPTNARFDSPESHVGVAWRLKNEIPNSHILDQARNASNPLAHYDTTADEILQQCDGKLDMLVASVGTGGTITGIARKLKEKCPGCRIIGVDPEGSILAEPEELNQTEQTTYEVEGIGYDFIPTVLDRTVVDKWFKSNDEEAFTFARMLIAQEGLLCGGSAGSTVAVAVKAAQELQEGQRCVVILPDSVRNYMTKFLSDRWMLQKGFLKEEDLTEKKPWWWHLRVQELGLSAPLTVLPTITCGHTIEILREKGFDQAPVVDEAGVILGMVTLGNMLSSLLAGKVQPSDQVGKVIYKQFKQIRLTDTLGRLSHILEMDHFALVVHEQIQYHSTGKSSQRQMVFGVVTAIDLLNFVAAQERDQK
Cystathionine beta-synthase (Homo sapiens, UniProt P35520, H203A), sequence (P35520 whole entry H203A): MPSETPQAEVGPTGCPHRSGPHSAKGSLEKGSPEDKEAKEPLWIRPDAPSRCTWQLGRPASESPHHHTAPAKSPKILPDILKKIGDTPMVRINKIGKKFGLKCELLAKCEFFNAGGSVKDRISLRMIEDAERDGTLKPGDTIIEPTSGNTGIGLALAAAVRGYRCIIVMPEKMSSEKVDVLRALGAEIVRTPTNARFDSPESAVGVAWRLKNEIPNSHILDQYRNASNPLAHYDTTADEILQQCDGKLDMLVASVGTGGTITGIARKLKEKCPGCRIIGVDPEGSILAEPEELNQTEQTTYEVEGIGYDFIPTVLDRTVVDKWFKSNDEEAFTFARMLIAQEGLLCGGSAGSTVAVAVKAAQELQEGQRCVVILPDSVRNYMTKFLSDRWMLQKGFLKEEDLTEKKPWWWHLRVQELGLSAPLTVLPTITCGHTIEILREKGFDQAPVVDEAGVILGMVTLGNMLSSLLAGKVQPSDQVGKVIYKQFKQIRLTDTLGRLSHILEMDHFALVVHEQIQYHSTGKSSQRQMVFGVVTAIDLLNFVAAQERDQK
Cystathionine beta-synthase (Homo sapiens, UniProt P35520, Y308A), sequence (P35520 whole entry Y308A): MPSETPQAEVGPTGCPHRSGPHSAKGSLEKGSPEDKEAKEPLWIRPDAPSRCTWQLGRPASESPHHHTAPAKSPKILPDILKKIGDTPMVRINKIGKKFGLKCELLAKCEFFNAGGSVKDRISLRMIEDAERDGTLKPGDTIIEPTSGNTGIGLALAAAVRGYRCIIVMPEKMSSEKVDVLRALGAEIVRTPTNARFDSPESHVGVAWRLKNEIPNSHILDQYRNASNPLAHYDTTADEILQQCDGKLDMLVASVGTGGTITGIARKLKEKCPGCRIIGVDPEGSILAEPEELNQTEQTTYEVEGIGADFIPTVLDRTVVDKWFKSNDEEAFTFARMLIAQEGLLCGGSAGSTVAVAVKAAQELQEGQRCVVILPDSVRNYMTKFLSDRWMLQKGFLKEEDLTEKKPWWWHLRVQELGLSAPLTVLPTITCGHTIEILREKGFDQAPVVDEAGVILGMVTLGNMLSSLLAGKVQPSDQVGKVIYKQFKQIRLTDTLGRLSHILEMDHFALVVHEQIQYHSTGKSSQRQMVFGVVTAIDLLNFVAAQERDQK
Cystathionine beta-synthase (Homo sapiens, UniProt P35520, T193A), sequence (P35520 whole entry T193A): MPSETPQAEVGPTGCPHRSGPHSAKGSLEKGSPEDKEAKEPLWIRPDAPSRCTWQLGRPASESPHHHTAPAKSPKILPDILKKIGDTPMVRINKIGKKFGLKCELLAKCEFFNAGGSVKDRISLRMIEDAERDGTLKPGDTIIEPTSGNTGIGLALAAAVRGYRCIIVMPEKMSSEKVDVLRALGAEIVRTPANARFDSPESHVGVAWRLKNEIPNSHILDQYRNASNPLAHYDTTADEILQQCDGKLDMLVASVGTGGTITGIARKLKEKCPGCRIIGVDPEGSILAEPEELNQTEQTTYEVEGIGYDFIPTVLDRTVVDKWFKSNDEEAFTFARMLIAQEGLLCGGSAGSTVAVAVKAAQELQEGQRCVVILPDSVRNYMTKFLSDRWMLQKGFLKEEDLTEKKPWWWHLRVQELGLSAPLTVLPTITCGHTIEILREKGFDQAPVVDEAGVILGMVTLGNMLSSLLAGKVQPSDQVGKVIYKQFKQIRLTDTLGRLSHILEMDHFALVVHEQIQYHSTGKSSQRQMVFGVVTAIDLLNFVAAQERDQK

Turning to `NOCC(=O)O` [CARBOXYMETHOXYLAMINE], the IC50 in data set [1] is 7.5 µM; in [3] it was 159 µM; in data set [4], 287 µM. The inhibition entry in data set [2] was “Active”. The results for the Activity result in data set [5] and in [7] were “Non-Toxic” and 44%, respectively. In [6], the TGI entry was “Active”.

As for `COc1ccc([C@H]2Oc3cc(O)cc(O)c3C(=O)[C@@H]2[C@H]2C(=O)c3c(O)cc(O)cc3O[C@@H]2c2ccc(O)cc2)cc1` [SIKOKIANIN C], the inhibition result in [8] is “Active”. The 50% inhibitory concentration (IC50) turned out to be 0.9 µM in [1]; 5.5 µM in [9]; 1.4 µM in data set [10]; 11.2 µM in [11]; 18.7 µM in [12]; 43 µM in data set [13]. For the same compound, the IC50 in data set [14] is 16.9 µM; in data set [15] it was 24 µM; in data set [3] it was 1.6 µM; in [4], 4.7 µM. In addition, the Ratio IC50 stood at 48 in data set [16], 27 in data set [17] and 3 in [18]. Moreover, the Activity is 17.1% in data set [19]; 22% in data set [20]; 31.5% in [21]; “Dose-dependent effect” in [22]; “Non-Toxic” in data set [23]; “Dose-dependent effect” in [24]. Also, in [7], the Activity is on record as 46%.
